Test results published in PMC9380797 (Indian Journal of Nuclear Medicine : IJNM : The Official …, 2022).

Key:
[1] = Bio-distribution in normal control rats; type: in vivo, rat; details: for ID/g Bladder / ID/g Bone / ID/g Brain / ID/g Heart / ID/g Kidney / ID/g Large intestine / ID/g Liver / ID/g Lung / ID/g Muscle / ID/g Prostate / ID/g Small intestine / ID/g Spleen / ID/g Stomach / ID/g Thyroid: normal control rats; for percent-specific uptake in the prostate: normal healthy rats
In short: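 Healthy adult male Sprague Dawley rats (6–7 weeks, 200–250 g) given 200 µCi of Tc-99m-labelled test compound intravenously via a penile vein. Animals sacrificed at several post-injection times (1, 2, 4 and 6 h). Organs excised, weighed and counted in a well scintillation counter. %ID/g calculated against a standard of the injected dose. n=3, mean ± SD, ANOVA.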

[2] = Partition coefficient measurement log Po/w; type: physicochemical
[3] = Plasma protein binding of the radio-complex; type: in vitro ADME; details: rat plasma, 37°C up to 1 hr
In short: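 Pellet re-suspended in 5% TCA and re-centrifuged. Precipitate and supernatant counted in a well-type gamma counter; binding given as protein-bound percent of total activity.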

[4] = Blood pharmacokinetics after intravenous administration; type: in vivo, rat; details: rats, i.v.
In short: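 Male Sprague Dawley rats (200–250 g) given 200 µCi of Tc-99m-labelled test compound via a penile vein. Blood drawn from the ocular vein at intervals over 0–120 min and counted in a well-type scintillation counter, expressed as counts per ml of blood. Peak times read from the activity–time curve.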

Substance: Tc-99m-17-oxo-17a-aza-D-homo-5-androsten-3 β-ylphenoxyacetate [Tc-99m-17a-aza steroid]
- ID/g Bladder ([1]; First h): 1.758±0.706 ID/g
- ID/g Bladder ([1]; Fourth h): 1.121±0.896 ID/g
- ID/g Bladder ([1]; Second h): 1.71±0.550 ID/g
- ID/g Bladder ([1]; Sixth h): 1.840±0.724 ID/g
- ID/g Bone ([1]; First h): 1.77±0.14 ID/g
- ID/g Bone ([1]; Fourth h): 0.163±0.011 ID/g
- ID/g Bone ([1]; Second h): 0.694±0.077 ID/g
- ID/g Bone ([1]; Sixth h): 0.59±0.085 ID/g
- ID/g Brain ([1]; First h): 0.217±0.065 ID/g
- ID/g Brain ([1]; Fourth h): 0.133±0.027 ID/g
- ID/g Brain ([1]; Second h): 0.064±0.005 ID/g
- ID/g Brain ([1]; Sixth h): 0.096±0.074 ID/g
- ID/g Heart ([1]; First h): 0.416±0.005 ID/g
- ID/g Heart ([1]; Fourth h): 0.535±0.274 ID/g
- ID/g Heart ([1]; Second h): 0.547±0.065 ID/g
- ID/g Heart ([1]; Sixth h): 0.557±0.061 ID/g
- ID/g Kidney ([1]; First h): 7.476±1.300 ID/g
- ID/g Kidney ([1]; Fourth h): 13.726±2.948 ID/g
- ID/g Kidney ([1]; Second h): 9.093±0.897 ID/g
- ID/g Kidney ([1]; Sixth h): 15.403±2.545 ID/g
- ID/g Large intestine ([1]; First h): 0.654±0.294 ID/g
- ID/g Large intestine ([1]; Fourth h): 0.635±0.079 ID/g
- ID/g Large intestine ([1]; Second h): 0.691±0.178 ID/g
- ID/g Large intestine ([1]; Sixth h): 0.915±0.186 ID/g
- ID/g Liver ([1]; First h): 4.44±0.836 ID/g
- ID/g Liver ([1]; Fourth h): 9.423±1.188 ID/g
- ID/g Liver ([1]; Second h): 5.293±1.504 ID/g
- ID/g Liver ([1]; Sixth h): 13.303±1.618 ID/g
- ID/g Lung ([1]; First h): 3.145±0.465 ID/g
- ID/g Lung ([1]; Fourth h): 3.354±2.237 ID/g
- ID/g Lung ([1]; Second h): 7.207±4.919 ID/g
- ID/g Lung ([1]; Sixth h): 4.292±1.191 ID/g
- ID/g Muscle ([1]; First h): 0.337±0.003 ID/g
- ID/g Muscle ([1]; Fourth h): 0.126±0.015 ID/g
- ID/g Muscle ([1]; Second h): 0.462±0.241 ID/g
- ID/g Muscle ([1]; Sixth h): 0.160±0.06 ID/g
- ID/g Prostate ([1]; First h): 0.303±0.017 ID/g
- ID/g Prostate ([1]; Fourth h): 0.298±0.079 ID/g
- ID/g Prostate ([1]; Second h): 0.518±0.133 ID/g
- ID/g Prostate ([1]; Sixth h): 0.269±0.182 ID/g
- ID/g Small intestine ([1]; First h): 0.639±0.277 ID/g
- ID/g Small intestine ([1]; Fourth h): 0.659±0.150 ID/g
- ID/g Small intestine ([1]; Second h): 1.276±0.526 ID/g
- ID/g Small intestine ([1]; Sixth h): 0.944±0.074 ID/g
- ID/g Spleen ([1]; First h): 4.002±0.245 ID/g
- ID/g Spleen ([1]; Fourth h): 8.33±1.334 ID/g
- ID/g Spleen ([1]; Second h): 5.816±0.886 ID/g
- ID/g Spleen ([1]; Sixth h): 9.04±1.165 ID/g
- ID/g Stomach ([1]; First h): 0.124±0.065 ID/g
- ID/g Stomach ([1]; Fourth h): 0.094±0.045 ID/g
- ID/g Stomach ([1]; Second h): 0.101±0.042 ID/g
- ID/g Stomach ([1]; Sixth h): 0.091±0.013 ID/g
- ID/g Thyroid ([1]; First h): 0.35±0.053 ID/g
- ID/g Thyroid ([1]; Fourth h): 0.422±0.095 ID/g
- ID/g Thyroid ([1]; Second h): 0.512±0.106 ID/g
- ID/g Thyroid ([1]; Sixth h): 0.031±0.007 ID/g
- percent-specific uptake in the prostate ([1]; 1 h after administration): 0.303%
- percent-specific uptake in the prostate ([1]; 2 h after administration): 0.518%
- percent-specific uptake in the prostate ([1]; 4 h after administration): 0.298%
- percent-specific uptake in the prostate ([1]; 6 h after administration): 0.269%
- Log Po/w [2]: 0.118 ± 0.045
- Plasma protein binding [3]: 86.23 ± 7.08%
- time of first peak in blood [4]: 50 s
- time of second peak in blood [4]: 50 min
